The species entered for one series is Homo sapiens. As to the kind of experiment: Induction of ERK phosphorylation in human HepG2 cells at 5 uM after 15 to 120 mins by Western blot analysis. The series is classed as cell-based. Summed up:
(§1)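 HepG2 cells (2×10^6/well) treated at the indicated concentrations and times. Whole-cell lysates, or nuclear and cytoplasmic fractions, are prepared and quantified by BCA. Samples are run at 40 μg/lane on 12% SDS-PAGE, transferred to nitrocellulose, probed with specific antibodies and HRP secondary (1/5000), and detected by ECL. Where used, LY294002 (15 μM), SP600125 (25 μM) or DTT (400 μM) is added 1 h before compound.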
(A western blot detects proteins with antibodies after separation by electrophoresis.)

The target in series [1] is Kelch-like ECH-associated protein 1 (Homo sapiens) (UniProt Q14145). As to the kind of experiment: Induction of keap1-dependent Nrf2 stabilization in human HepG2 cells assessed as upregulation of total Nrf2 level at 5 uM pretreated for 3 hrs followed by coincubation with 5 ug/ml cycloheximide for 24 hrs by Western blot analysis. It counts as cell-based. A digest of the protocol: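 HepG2 cells pretreated with or without 5 μM compound for 3 h, then given 5 μg/mL cycloheximide for the indicated periods (up to 24 h). Total lysates are immunoblotted for Nrf2. Half-life is obtained by fitting a single-phase decay model.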
Chain of Kelch-like ECH-associated protein 1 (Homo sapiens) (Q14145 whole entry): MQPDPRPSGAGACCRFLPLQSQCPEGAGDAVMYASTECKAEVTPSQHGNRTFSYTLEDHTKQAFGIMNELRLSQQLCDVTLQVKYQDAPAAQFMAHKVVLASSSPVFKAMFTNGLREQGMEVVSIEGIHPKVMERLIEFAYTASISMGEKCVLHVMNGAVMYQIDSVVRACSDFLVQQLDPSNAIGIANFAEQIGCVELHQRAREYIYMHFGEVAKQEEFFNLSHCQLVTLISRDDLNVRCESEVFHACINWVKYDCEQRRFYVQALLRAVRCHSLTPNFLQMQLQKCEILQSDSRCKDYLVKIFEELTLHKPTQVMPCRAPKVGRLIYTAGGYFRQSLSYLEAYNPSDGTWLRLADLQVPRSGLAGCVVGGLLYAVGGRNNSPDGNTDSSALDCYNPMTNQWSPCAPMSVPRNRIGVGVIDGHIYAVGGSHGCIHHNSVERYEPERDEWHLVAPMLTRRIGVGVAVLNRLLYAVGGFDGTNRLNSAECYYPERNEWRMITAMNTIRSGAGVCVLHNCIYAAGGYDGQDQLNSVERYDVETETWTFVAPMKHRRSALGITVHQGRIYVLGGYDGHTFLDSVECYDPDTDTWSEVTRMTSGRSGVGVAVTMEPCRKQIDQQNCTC

Series [2] shares this target. Put plainly: Induction of keap1-dependent Nrf2 stabilization in human HepG2 cells assessed as upregulation of total Nrf2 expression at 5 uM by Western blot analysis. The series is classed as cell-based. The settings on record: TDE = time-dependent effect. A digest of the protocol:
as §1

The target in series [3] is T1, Nuclear factor erythroid 2-related factor 2 (Homo sapiens) (UniProt Q16236).
T1 sequence (whole entry): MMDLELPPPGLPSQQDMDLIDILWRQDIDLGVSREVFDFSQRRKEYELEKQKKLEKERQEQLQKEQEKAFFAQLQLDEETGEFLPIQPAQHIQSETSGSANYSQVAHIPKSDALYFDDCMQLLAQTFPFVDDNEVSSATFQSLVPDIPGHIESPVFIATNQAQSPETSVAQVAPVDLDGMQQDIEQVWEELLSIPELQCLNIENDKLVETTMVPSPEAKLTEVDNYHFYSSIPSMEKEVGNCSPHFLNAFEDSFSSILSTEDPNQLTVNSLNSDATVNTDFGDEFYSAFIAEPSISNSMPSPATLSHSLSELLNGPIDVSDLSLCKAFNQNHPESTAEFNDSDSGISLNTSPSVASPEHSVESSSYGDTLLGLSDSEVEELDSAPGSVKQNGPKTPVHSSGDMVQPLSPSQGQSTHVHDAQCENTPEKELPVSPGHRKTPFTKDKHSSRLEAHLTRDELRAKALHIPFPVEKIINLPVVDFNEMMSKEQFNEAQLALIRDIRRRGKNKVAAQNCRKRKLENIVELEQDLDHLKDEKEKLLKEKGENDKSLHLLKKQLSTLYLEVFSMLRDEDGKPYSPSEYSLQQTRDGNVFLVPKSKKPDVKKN
Put plainly: Activation of Nrf2 in human HepG2 cells assessed as increase in GCLC expression level at 5 uM in presence of 25 uM JNK inhibitor SP600125 for 1 hr prior to compound treatment by Western blot analysis. The series is classed as cell-based. A digest of the protocol:
as §1

For series [4], the target named is T1, Nuclear factor erythroid 2-related factor 2 (Homo sapiens). Put plainly: Activation of Nrf2 in human HepG2 cells assessed as increase in GCLM expression level after 3 hrs by Western blot analysis. The series is classed as cell-based. A digest of the protocol:
as §1

For series [5] the target is unchanged. As to the kind of experiment: Activation of Nrf2 in human HepG2 cells assessed as increase in nuclear Nrf2 expression level at 5 uM after 1 to 6 hrs by Western blot analysis. The series is classed as cell-based. A digest of the protocol:
as §1

The target is the same in series [6]. Put plainly: Activation of Nrf2 in human HepG2 cells assessed as increase in HO-1 expression level after 24 hrs by Western blot analysis. The series is classed as cell-based. Summed up:
as §1

A short description of series [7]: Stability of the compound in PBS at 40 uM at pH 7.4 at 25 degC measured for 30 mins by UV-Vis spectrophotometric analysis. It counts as physicochemical. The settings on record: buffer, pH 7.4, 0.5 h. Summed up:
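Compound at 40 μM in PBS (pH 7.4) at 25 °C. UV-visible absorption spectra recorded every 2 min for 30 min against blanks of solution plus DMSO.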

Series [8] concerns the target T1, Nuclear factor erythroid 2-related factor 2 (Homo sapiens). Put plainly: Activation of Nrf2 in human HepG2 cells assessed as cytoprotection against t-BHP-induced oxidative cell death at 5 uM incubated for 24 hrs followed by compound removal with subsequent incubation with 900 uM of t-BHP for 6 hrs in presence of 25 uM JNK inhibitor SP600125 for 1 hr prior to compound treatment by MTT assay. The series is classed as cell-based. Summed up:
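HepG2 cells (5×10^3/well) seeded and grown 24 h in 1640 medium with 10% FBS at 37 °C and 5% CO2. Compound is added for 24 h, then removed, and cells are challenged with 900 μM t-BHP for 6 h at 37 °C. MTT (0.5 mg/mL) is added for 4 h, formazan dissolved in DMSO, and absorbance read at 570 nm. Where used, inhibitors are added 1 h before compound. Mean ± SD of three independent experiments.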
A general note: Formazan colour is commonly taken as a measure of viable cells.

For series [9] the target is unchanged. Put plainly: Activation of Nrf2 in human HepG2 cells assessed as increase in nuclear Nrf2 expression level after 3 hrs by Western blot analysis. It counts as cell-based. Summed up: as §1

Calls of active or inactive are those of the source. The calls are words filed in the database; no cut-off is given here.

The source of these data is ChEMBL document CHEMBL4020714, “Design, synthesis, and evaluation of curcumin derivatives as Nrf2 activators and cytoprotectors against oxidative death” (Eur J Med Chem, 2017).

For the compound `CC(C)(C(=O)/C=C/c1ccc(O)c(O)c1)C(=O)/C=C/c1ccc(O)c(O)c1`, the outcome (in the series filed under Homo sapiens; in [3]; in series [8]) was inactive. The result in series [1], in [4] and in series [5] was Active. The Activity result in series [2] is “Tde”; in series [6], “Dose-dependent effect”; in series [9], “Dose-dependent effect”. Moreover, in series [7], the Stability result was “Stable”.
